According to ChEMBL document CHEMBL5653631, “A Potent and Selective ULK1 Inhibitor Suppresses Autophagy and Sensitizes Cancer Cells to Nutrient Stress” (iScience, 2018):

How the values were obtained:
[1] = target: T1, Mitogen-activated protein kinase 12 (Homo sapiens) (UniProt P53778); test: Inhibition of human recombinant p38gamma at 500 nM in presence of ATP by radiometric assay relative to control
T1 sequence (whole entry): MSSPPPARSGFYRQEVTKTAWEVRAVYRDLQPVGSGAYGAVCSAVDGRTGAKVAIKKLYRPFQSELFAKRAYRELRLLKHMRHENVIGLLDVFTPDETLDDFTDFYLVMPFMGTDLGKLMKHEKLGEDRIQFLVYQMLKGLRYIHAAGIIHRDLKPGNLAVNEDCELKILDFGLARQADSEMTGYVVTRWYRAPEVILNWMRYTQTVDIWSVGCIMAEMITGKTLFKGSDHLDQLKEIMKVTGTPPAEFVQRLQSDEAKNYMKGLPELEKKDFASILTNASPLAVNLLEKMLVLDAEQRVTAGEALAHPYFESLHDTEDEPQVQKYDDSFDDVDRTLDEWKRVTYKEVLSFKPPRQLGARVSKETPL

[2] = target: T2, Testis-specific serine/threonine-protein kinase 2 (Homo sapiens) (UniProt Q96PF2); test: Inhibition of human recombinant TSSK2 at 500 nM in presence of ATP by radiometric assay relative to control
T2 sequence (whole entry): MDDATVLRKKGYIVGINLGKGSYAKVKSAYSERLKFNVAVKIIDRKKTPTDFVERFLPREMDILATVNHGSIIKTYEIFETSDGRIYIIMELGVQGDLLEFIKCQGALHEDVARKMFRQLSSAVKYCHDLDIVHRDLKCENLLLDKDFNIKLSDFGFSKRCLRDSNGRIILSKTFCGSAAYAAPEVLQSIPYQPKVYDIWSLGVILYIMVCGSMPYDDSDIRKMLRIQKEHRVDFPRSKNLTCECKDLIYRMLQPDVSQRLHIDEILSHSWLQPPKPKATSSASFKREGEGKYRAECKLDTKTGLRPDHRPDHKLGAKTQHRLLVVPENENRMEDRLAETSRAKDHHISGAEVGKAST

[3] = target: TRAF2 and NCK-interacting protein kinase (Homo sapiens) (UniProt Q9UKE5); test: Inhibition of human recombinant TNIK at 15 nM in presence of ATP by radiometric assay relative to control
Chain of TRAF2 and NCK-interacting protein kinase (Homo sapiens) (Q9UKE5 whole entry, looked up): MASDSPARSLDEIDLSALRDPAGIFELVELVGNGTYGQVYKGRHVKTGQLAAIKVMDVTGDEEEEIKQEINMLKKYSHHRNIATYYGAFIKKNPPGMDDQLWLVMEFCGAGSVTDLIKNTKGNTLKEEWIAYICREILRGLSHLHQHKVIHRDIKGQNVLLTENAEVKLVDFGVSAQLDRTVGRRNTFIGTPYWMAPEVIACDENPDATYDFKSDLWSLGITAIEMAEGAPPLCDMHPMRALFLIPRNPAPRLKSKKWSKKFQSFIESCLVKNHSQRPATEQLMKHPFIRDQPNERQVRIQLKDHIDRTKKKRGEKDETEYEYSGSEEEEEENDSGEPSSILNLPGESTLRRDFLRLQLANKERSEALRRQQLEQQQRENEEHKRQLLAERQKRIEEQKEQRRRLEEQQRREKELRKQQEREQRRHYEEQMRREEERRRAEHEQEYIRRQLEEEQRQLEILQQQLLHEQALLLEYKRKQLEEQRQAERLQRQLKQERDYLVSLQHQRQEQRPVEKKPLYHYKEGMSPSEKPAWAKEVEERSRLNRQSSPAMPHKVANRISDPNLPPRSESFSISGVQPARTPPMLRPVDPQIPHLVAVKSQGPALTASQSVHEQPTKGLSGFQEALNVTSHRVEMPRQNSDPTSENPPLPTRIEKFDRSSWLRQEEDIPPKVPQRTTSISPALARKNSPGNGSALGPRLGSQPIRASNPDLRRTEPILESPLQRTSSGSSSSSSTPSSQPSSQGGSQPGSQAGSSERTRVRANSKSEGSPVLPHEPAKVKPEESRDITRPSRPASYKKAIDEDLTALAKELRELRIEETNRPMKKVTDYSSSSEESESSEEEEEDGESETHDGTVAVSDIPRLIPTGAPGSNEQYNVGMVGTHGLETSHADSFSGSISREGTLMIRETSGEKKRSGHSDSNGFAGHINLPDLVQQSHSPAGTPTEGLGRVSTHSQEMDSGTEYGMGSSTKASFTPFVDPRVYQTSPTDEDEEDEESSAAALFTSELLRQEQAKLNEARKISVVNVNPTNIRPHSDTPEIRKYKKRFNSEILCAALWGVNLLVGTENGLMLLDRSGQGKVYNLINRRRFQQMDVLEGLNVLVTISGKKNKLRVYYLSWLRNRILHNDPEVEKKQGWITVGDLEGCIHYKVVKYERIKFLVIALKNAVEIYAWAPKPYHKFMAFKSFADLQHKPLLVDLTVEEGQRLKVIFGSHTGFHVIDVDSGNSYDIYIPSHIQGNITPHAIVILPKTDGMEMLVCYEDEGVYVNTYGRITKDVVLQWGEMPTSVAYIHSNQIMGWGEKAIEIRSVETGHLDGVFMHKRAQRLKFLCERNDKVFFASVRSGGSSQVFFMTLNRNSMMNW

[4] = target: SRSF protein kinase 2 (Homo sapiens) (UniProt P78362); test: Inhibition of human recombinant SRPK2 at 15 nM in presence of ATP by radiometric assay relative to control
Chain of SRSF protein kinase 2 (Homo sapiens) (P78362 whole entry, looked up): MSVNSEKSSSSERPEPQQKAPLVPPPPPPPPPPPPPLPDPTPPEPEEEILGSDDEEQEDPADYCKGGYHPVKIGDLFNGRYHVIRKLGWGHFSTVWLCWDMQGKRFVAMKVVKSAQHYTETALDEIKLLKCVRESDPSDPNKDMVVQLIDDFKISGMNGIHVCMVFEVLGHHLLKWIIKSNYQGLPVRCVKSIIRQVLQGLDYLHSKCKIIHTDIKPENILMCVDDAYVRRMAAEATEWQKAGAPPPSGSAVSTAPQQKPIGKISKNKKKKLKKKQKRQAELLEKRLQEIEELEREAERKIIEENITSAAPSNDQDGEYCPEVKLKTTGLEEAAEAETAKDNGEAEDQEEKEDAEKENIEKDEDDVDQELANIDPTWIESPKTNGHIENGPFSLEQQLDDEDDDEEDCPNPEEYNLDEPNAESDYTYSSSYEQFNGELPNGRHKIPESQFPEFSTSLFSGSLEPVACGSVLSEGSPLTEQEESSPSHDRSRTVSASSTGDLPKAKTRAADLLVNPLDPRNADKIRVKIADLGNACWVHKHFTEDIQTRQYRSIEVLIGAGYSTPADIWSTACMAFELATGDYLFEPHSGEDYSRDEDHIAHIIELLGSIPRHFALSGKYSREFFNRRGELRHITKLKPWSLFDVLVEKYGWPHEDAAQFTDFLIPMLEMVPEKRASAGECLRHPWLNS

[5] = target: Dual specificity protein kinase CLK1 (Homo sapiens) (UniProt P49759); test: Inhibition of human recombinant CLK1 at 15 nM in presence of ATP by radiometric assay relative to control
Chain of Dual specificity protein kinase CLK1 (Homo sapiens) (P49759 whole entry, looked up): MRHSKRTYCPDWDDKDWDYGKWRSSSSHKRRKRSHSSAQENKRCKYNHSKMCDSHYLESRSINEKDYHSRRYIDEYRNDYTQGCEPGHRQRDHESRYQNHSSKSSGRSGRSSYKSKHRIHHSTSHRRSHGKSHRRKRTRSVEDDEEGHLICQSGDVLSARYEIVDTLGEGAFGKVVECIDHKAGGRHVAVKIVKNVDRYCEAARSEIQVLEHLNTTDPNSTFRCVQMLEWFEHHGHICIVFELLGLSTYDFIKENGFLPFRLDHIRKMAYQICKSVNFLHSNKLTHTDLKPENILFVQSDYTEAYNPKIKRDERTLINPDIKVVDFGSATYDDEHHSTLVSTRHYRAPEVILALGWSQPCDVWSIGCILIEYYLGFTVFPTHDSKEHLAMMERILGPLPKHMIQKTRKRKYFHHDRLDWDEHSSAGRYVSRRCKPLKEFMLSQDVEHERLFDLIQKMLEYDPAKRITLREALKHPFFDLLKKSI

[6] = target: T3, Activin receptor type-1 (Homo sapiens) (UniProt Q04771); test: Inhibition of human recombinant ALK2 at 15 nM related to control ULK1
T3 sequence (whole entry): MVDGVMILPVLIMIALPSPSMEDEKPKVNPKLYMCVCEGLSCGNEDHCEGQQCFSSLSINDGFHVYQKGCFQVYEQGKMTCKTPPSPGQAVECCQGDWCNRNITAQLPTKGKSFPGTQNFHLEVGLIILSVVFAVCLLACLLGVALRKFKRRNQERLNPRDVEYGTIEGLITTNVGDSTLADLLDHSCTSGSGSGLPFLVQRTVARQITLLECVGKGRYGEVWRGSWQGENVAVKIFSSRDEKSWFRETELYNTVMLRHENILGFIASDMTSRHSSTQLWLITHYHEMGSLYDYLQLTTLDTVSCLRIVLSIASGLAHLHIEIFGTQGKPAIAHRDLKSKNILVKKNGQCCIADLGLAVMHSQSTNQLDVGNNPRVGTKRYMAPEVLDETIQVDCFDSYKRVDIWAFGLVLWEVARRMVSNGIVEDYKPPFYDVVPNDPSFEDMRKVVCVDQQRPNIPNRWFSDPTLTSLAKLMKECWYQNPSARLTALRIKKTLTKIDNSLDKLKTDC
How it was run: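 Panel of 327 recombinant human kinases, each assayed in vitro by radiometric activity assay in duplicate at a single inhibitor concentration per compound, chosen with reference to its ULK1 inhibition. Activity remaining was expressed as percent of vehicle control, and percent inhibition was calculated as 100 minus percent activity remaining.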

[7] = target: Transcription initiation factor TFIID subunit 1-like (Homo sapiens) (UniProt Q8IZX4); test: Inhibition of human recombinant TAF1L at 40 nM in presence of ATP by radiometric assay relative to control
Chain of Transcription initiation factor TFIID subunit 1-like (Homo sapiens) (Q8IZX4 whole entry): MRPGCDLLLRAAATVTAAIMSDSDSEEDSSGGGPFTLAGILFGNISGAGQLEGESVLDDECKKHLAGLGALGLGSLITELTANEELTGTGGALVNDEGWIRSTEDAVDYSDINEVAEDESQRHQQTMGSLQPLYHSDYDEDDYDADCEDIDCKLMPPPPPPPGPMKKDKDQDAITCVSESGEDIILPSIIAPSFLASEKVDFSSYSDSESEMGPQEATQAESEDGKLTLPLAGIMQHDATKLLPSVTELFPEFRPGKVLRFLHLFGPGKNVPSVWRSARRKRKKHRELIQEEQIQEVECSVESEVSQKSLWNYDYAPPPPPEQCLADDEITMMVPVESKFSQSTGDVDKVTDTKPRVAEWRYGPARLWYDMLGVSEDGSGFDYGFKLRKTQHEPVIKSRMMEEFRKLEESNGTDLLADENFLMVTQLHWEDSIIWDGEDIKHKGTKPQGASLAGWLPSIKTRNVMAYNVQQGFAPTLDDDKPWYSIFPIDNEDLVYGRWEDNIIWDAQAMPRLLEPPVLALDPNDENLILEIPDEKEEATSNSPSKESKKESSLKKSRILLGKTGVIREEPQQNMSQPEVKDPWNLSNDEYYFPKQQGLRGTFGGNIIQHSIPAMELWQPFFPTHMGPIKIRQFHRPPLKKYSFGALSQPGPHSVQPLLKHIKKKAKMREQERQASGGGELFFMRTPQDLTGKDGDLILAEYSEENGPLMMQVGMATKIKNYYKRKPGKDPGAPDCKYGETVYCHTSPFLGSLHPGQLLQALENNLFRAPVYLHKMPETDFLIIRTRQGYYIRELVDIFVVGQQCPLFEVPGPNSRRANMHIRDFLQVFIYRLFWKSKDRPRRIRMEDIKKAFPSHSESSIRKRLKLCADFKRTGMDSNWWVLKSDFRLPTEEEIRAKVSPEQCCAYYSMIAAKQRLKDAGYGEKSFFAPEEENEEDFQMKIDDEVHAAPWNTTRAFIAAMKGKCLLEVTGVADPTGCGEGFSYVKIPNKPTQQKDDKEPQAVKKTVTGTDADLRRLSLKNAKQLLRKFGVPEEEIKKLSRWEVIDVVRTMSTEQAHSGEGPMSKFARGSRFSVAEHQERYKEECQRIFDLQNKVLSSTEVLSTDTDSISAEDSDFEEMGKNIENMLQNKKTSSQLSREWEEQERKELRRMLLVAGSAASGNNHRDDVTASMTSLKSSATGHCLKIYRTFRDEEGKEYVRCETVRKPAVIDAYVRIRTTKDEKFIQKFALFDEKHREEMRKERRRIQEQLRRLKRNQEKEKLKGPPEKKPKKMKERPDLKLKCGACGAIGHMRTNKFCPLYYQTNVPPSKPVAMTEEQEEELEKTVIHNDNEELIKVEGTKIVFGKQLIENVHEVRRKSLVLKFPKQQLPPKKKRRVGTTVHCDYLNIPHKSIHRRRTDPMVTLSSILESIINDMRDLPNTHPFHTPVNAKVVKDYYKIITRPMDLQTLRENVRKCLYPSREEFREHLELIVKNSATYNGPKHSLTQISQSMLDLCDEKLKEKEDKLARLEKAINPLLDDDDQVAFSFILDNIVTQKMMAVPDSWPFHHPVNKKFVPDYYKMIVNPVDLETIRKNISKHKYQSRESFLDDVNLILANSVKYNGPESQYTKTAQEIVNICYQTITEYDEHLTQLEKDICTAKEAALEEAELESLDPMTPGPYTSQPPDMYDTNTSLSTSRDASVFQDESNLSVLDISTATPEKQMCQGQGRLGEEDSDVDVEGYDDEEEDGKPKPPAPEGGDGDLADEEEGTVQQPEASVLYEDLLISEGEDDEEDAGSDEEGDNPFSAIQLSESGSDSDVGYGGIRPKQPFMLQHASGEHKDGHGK

[8] = target: T4, Eukaryotic elongation factor 2 kinase (Homo sapiens) (UniProt O00418); test: Inhibition of human recombinant eEF2K at 40 nM in presence of ATP by radiometric assay relative to control
T4 sequence (whole entry): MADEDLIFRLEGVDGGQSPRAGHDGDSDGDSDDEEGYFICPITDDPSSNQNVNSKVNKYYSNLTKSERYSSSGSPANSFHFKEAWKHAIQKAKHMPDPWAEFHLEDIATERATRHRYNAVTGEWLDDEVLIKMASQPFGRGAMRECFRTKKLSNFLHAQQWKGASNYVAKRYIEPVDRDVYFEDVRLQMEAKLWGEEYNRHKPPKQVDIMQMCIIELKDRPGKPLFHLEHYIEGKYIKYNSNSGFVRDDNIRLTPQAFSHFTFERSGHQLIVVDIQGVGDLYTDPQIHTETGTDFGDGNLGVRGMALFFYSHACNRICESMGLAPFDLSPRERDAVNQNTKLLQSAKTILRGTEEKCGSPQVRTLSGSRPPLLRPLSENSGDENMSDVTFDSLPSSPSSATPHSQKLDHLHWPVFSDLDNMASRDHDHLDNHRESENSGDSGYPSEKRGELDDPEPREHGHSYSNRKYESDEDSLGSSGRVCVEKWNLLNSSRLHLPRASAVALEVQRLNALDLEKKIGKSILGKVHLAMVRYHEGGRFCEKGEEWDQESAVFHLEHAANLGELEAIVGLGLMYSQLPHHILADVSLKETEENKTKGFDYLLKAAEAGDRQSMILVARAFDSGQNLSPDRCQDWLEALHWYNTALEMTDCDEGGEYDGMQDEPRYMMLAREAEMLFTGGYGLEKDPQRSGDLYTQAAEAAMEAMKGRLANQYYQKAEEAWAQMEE

How did the inhibition [1] turn out when `CNC(=O)c1ccccc1Oc1nc(Nc2cc(OC)c(OC)c(OC)c2)ncc1Br` was run?
Its inhibition is 0%.

What about the inhibition [2] of the same compound?
Its inhibition is 2%.

`CC(C)[C@H](NC(=O)c1cc(-c2cnn3cc(-c4ccc(OCCN5CCCCC5)cc4)cnc23)cs1)C(F)(F)F` was tested. Which inhibition [3] did it give?
Its inhibition is 5%.

And the inhibition [4]?
The inhibition was 0%.

What about the inhibition [5] of the same compound?
The inhibition was 84%.

And the fold change (FC) [6]?
The fold change (FC) was 0.3.

For `O=C(N[C@@H](C1CC1)C(F)(F)F)c1cc(-c2cnn3cc(-c4ccc(F)cc4)cnc23)cs1`, which inhibition [7] is on record?
Its inhibition is 47%.

What about the inhibition [8] of the same compound?
The inhibition was 7%.
